The values that follow come from the RNAGym collection of RNA variant scans (doi:10.1126/science.aae0568).

To fix the notation:
B1: tRNA (parent)
chain: GUUCCGUUGGCGUAAUGGUAACGCGUCUCCCUCCUAAGGAGAAGACUGCGGGUUCGAGUCCCGUACGGAACG

Variants at the floor of the assay were thinned out.

The data set covers variants of B1. In words: yeast fitness relative to wild type (ratio to wild type); higher = fitter; tRNA-Arg(CCU), competitive growth, 37 C, YPD. In short, it runs like this:
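Amplicons of the tRNA-Arg(CCU) gene were sequenced, 100-nucleotide paired-end, from the start population and from each end population of a pooled yeast competition. The competition, in six parallel replicates, lasted 24 hours in YPD at 37°C. Fitness relative to wild type was calculated from changes in genotype frequencies. Genotypes had to have ≥ 100 starting reads, and estimates < 0.5 were set to 0.5.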
With GUUCCAUUGGCGGAAUGGUAACGCGUCUCCCUCCUAAGGAGAAGACUGCGGGUUCGAGUCCCGUACGGAACG [G6A U13G], the yeast fitness is 0.731.

For GUUCCAUUGGCGUAAUGGGAACGCGUCUCCCUCCUAAGGAGGAGACUGCGGGUUCGAGUCCCGUACGGAACG [G6A U19G A42G], the yeast fitness is ≤ 0.5.

As for GUUCCAUUGGCGUAAUGGUAACGCGUCUCCCACCUAAGGAGAAGACUGCGGGUUCGAGUCCCGUACGGAACG [G6A U32A], the yeast fitness turned out to be 0.809.

Turning to GUUCCCUUGGCGUAAUGGUAACGCGUCUCCCUCCUAGGGUGAAGCCUGCGGGUUCGAGUCCCGUACGGAACG [G6C A37G A40U A45C], the yeast fitness turned out to be 0.702.

As for GUUCCCUUGGCGUAAUGGUAACGCGUCUCCCUCCUUAGAAGAAGACUGCGGGUUCGAGUCCCGUACGGAACG [G6C A36U G39A], the yeast fitness is ≤ 0.5.

Regarding GUUCCAUUGGCGUAAUGGUAACGCGUCUCCCUCCAAAGGUCAAGACUGAGGGUUCGAGUCCCGUACGGAACG [G6A U35A A40U G41C C49A], the yeast fitness was ≤ 0.5.

As to GUUCCCUUGGCGUCAUGGUAACGUGUCUACCUCCUAAGCAGAAGACUGCGGGUUCGAGUCCCGUACGGAACG [G6C A14C C24U C29A G39C], the yeast fitness was ≤ 0.5.

On to GUUCCCUUGGCGUAAUGGUGACGCGUCUCCCUCCUAAGGAGAAGACUGCGGAUUCGAGUCCCGUACGGAACG [G6C A20G G52A], for which the yeast fitness is ≤ 0.5.

With GUUCCAUUGGCGUAAUGGUAACCCGUCUCCCUCCUAAGGAGAAGACUGCGGGUUCGAGUACCGUACGGAACG [G6A G23C C60A], the yeast fitness turned out to be 0.573.

For GUUCCAUCGGCGUAAUGGUCACGCGUUUCCCUCCUAAGGAGAAGACUGCGGGUUCGAGUCCCGUACGGAACG [G6A U8C A20C C27U], the yeast fitness is ≤ 0.5.

Take GUUCCAUUGGCGUAAUGGUAACGCGUCUCCCUCCUAAGGAGAAAACUGCGGGUUCGAGACCCGUACGGUACG [G6A G44A U59A A69U]: the yeast fitness is ≤ 0.5.

With GUUCCCUUGGCGUAAUGGUAACGCGUCUCCCUCCUAGGGAGACGACUGCGGGUUCGAGUCCUGUACGGAACG [G6C A37G A43C C62U], the yeast fitness was ≤ 0.5.

GUUCCAUUGGCGUAAUGGUAACGCGUCUCCCUCCUAAGUAGAAGACUGCGGGUUCGAGUCCCGUACGGAACG [G6A G39U]: the yeast fitness is 0.79.

GUUCCAUUGGCGUAAUGGUAACGCGUCUCCCUCCUAAGGAGAAGACUCCGGGUUCGAGUCCCGUACGGAACG [G6A G48C]: the yeast fitness amounted to 0.884.

For GUUCCAUUGGCGUAAUGCUAACGCGUCUCCCUCCUAAGGAGAAGACUGUGGGUUCGAGUCGCGUACGGAACG [G6A G18C C49U C61G], the yeast fitness was ≤ 0.5.

As to GUUCCAUUGGCGGAAUGGUAACGCGUCUCCCUCCUAAGGAGAAGACUGCGGGUUAGAGUCCCGUACGGAACG [G6A U13G C55A], the yeast fitness is ≤ 0.5.

In the case of GUUCCAUUGGCGGAAUGGUAACGCGUCUCCCUCCUAAGGAGAAGACUGCCGGUUCGAGUCCCGUACGGAACG [G6A U13G G50C], the yeast fitness is 0.538.

Turning to GUUCCAUUGGCGUAAAGGUAACGCCUCUCCCUCCUAAGGAGAAGACUGCGGGUUCGAGUCCCGUACGGAACG [G6A U16A G25C], the yeast fitness was 0.644.

As to GUUCCAUUGGCGUAAUGGUAACGCAUCUCCCUCCUAAGGAGAAGUCUGCGGGUUCGAGUCCAGUACGGAACG [G6A G25A A45U C62A], the yeast fitness is ≤ 0.5.

Take GUUCCAUUGGCGUAAUGGUAACGCGUCUCCCUCCUAAGGAGAAAACUGCGGGUUCGAGUCCCGUACGGCACG [G6A G44A A69C]: the yeast fitness came to 0.576.

Take GUUCCAUUGGCGGAAUGGUAACGCGUUUCCCUCCUAAGGAGAAGACUGCGGGUUCGAGUCCCGUACGGAACG [G6A U13G C27U]: the yeast fitness stood at 0.539.

In the case of GUUCCAUUGGCGUAAUGGUAACGCGUCUCCCUCCUAAGGAGAAGACUGCAGGUUCGAGUACCGUACGUAACG [G6A G50A C60A G68U], the yeast fitness was ≤ 0.5.

In the case of GUUCCAUUGGCGUAAUGGUAACGCGUCUCCCUCCUAAGGAGAAAAAUGCGGAUUCGAGUCCCGUAUGGAACG [G6A G44A C46A G52A C66U], the yeast fitness was 0.526.

On to GUUCCCUUGGCGUAAUGGUCACGCGUCUCCCUCCUAAGGAGAAGACUGCGGGUUCGAGUCCCGUAGGGAACG [G6C A20C C66G], for which the yeast fitness stood at 0.957.

On to GUUCCCUUGGCGUAGUGGUAACGCGUCUCCCUCCUAAGGAGAAGACUGCGGGUUCCAGUCCCGUACGGAACG [G6C A15G G56C], for which the yeast fitness was ≤ 0.5.

For the variant GUUCCAUUGGCGCUAUGGUAACGCGUCUCUCUCCUAAGGAGAAGACUGCGGGUUCGAGUCCCGUACGGUACG [G6A U13C A14U C30U A69U], the yeast fitness was ≤ 0.5.

Take GUUCCCUUGGCGUAUUGGUAACCCGUCUCCGUCCUAGGGAGAAGACUGCGGGUUCCAGUCCCGUACGGAACG [G6C A15U G23C C31G A37G G56C]: the yeast fitness was ≤ 0.5.

As for GUUCCAUUGGCGUAAUGGAAACGCGUCUCCCUCCUAAGGAGAAGACUGCGGGAUCGAGUACCGUACGGUACG [G6A U19A U53A C60A A69U], the yeast fitness is ≤ 0.5.

GUUCCAUUGGCGUAAUGGUAACGCGGCUCCCUCCUUAGGAGAAGACUGCGGGUUCGAGUCCCGUACGGAACG [G6A U26G A36U]: the yeast fitness is ≤ 0.5.

In the case of GUUCCCUUGGCGUAAUGGUAACGCGUCUCCCUCCUCAGGGGAAGACUACGGGUUCGAGUCCCGUUUGGUACG [G6C A36C A40G G48A A65U C66U A69U], the yeast fitness is ≤ 0.5.

Regarding GUUCCAUUGGCGUAAUGGAAACGCGUCUCCCUCCUAAGGAGAAGACUGCGGGAUCGAGUCCCGUACGGAACG [G6A U19A U53A], the yeast fitness is ≤ 0.5.

Take GUUCCCUUGGCGUAAUGGUUACGCGUCUCGCUCCUAAGGAGAAGACUGCGGGUUCGAGUCCCGUAUGGAACG [G6C A20U C30G C66U]: the yeast fitness was ≤ 0.5.

On to GUUCCCUUGGCGUACUGGUACCGCGUCUCCCUCUUAUGGAGAAGACUGCGGGUUCGAGUCCCGUACGGAACG [G6C A15C A21C C34U A37U], for which the yeast fitness turned out to be 0.502.

With GUUCCAUUGGCGGAAUGGUAACGCGUCUCCCUCCUAAGGAGCAGACUGCGGGUUCGAGUCCCGUACGGAACG [G6A U13G A42C], the yeast fitness was 0.711.

For the variant GUUCCAGUGGCGUAAUGGUAACGAGCCUCCCUCCUAAGGAGAAGACUGCGGGUUCGAGUCCCGUACGGAACG [G6A U7G C24A U26C], the yeast fitness was ≤ 0.5.

GUUCCAUCGGCGUAAUGGAAACGCGUCUCCCUCCUAAGGAGAAGACUGCGGGCUCGAGUCCCGUACGGAACG [G6A U8C U19A U53C]: the yeast fitness was ≤ 0.5.

GUUCCCUUGGCGUAUUGGUAACCCGUCUCCGUCCUAAGGACAAGACUCCGGGUUCGAGUCCCGUACGGUACG [G6C A15U G23C C31G G41C G48C A69U]: the yeast fitness worked out at 0.562.
